Results: ChEMBL document CHEMBL4028848, “Discovery of N-{4-[5-(4-Fluorophenyl)-3-methyl-2-methylsulfanyl-3H-imidazol-4-yl]-pyridin-2-yl}-acetamide (CBS-3595), a Dual p38α MAPK/PDE-4 Inhibitor with Activity against TNFα-Related Diseases” (J Med Chem, 2017)
Values joined by “and” are separate entries in the source; they are usually repeats but may differ in a detail not shown here. Equal values may be shown once. Active and inactive are the calls of the source. No cut-off for these calls is given here.

Tests used:
[1] = AUC (infinity) in human at 0.5 mg, po administered as single dose; assay type: ADME, organism-based; set-up: dose 0.5 mg, time infinity, route oral; settings: in vivo
[2] = Fraction unbound in human plasma; assay type: ADME, cell-free
Outline: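 Plasma protein binding measured in human, Sprague–Dawley rat and Cynomolgus monkey plasma at 1, 10 and 30 μM compound. Reported as unbound fraction (%).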

[3] = species: Homo sapiens; experiment: Inhibition of PDE4 in human U937 cells assessed as [3H]cAMP hydrolysis at 1 uM relative to control; assay type: cell-based
[4] = test system: Homo sapiens; experiment: Cmax in human assessed as roflumilast N-oxide formation at 0.5 mg, po administered as single dose; assay type: ADME, organism-based; set-up: dose 0.5 mg, route oral; settings: in vivo
[5] = species: Homo sapiens; experiment: Inhibition of PDE4 in LPS-stimulated human whole blood assessed as decrease in leukotriene B4 level in plasma
[6] = test system: Homo sapiens; experiment: AUC (infinity) in human assessed as roflumilast N-oxide formation at 0.5 mg, po administered as single dose; assay type: ADME, organism-based; set-up: dose 0.5 mg, route oral, time infinity; settings: in vivo
[7] = Cmax in human at 0.5 mg, po administered as single dose; assay type: ADME, organism-based; set-up: dose 0.5 mg, route oral; settings: in vivo
[8] = test system: Rattus norvegicus; experiment: In vivo inhibition of P38 MAPKalpha in Lewis rat assessed as decrease in LPS-stimulated TNFalpha level in serum at 10 mg/kg, po pretreated for 1 hr followed by LPS addition measured after 1.5 hrs post dose relative to control; assay type: functional
Outline: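 Lewis rats, n = 8/group: females dosed orally at 10 mg/kg at −1, −3 or −5 h relative to LPS challenge, plus one male group dosed at −1 h. Male and female vehicle controls were given at −1 h. Serum TNFα was measured after LPS and compared with vehicle.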

[9] = test system: Rattus norvegicus; experiment: Antiarthritic activity in Lewis rat assessed as collagen oligomeric matrix protein level in serum at 1 mg/kg, po qd administered for 10 days (Rbv = 0.17 +/- 0.02 U/l); assay type: functional
Outline: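 Collagen-induced arthritis in male Lewis rats (5–6 per group). Groups received vehicle, dexamethasone 1 mg/kg, test item 50 mg/kg once daily, or 25 mg/kg twice daily for 10 days. Body weight, arthritic score and paw volume were monitored, and serum COMP was measured at the end.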

[10] = biological target: Voltage-gated inwardly rectifying potassium channel KCNH2 (Homo sapiens, UniProt Q12809); experiment: Inhibition of human ERG expressed in HEK293 cells by patch clamp method; assay type: cell-based
[11] = test system: Rattus norvegicus; experiment: Toxicity in Wistar rat assessed as death at 100 to 2500 mg/kg, po administered for 48 hrs followed by administration of 300 mg/kg, bid for 7 days with 8 hrs interval between first and second dose measured after 7 days; assay type: organism-based; settings: in vivo, 168 h
Outline: (§1)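 Wistar rats, maximum-tolerated-dose estimate in two steps. Step one: single oral doses of 100 (n = 1), 500 (n = 1) and 2500 mg/kg (n = 3), with clinical signs watched for 48 h. Step two: 300 mg/kg (n = 5) twice daily for 7 days, second dose 8 h after the first. After 7 days, body weight gain, blood cell number and composition, liver enzymes, and macroscopic liver and spleen were recorded.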

[12] = biological target: CYP2D6 (Homo sapiens, UniProt P10635); experiment: Inhibition of CYP2D6 (unknown origin) at 10 uM by fluorimetric assay relative to control; assay type: ADME
Outline: (§2)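 CYP1A2, CYP2C9, CYP2C19, CYP3A4 and CYP2D6 were tested as a panel for cytochrome P450 interaction.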

[13] = AUC (0 to t) in Wistar rat at 30 mg/kg, po administered as single dose via gavage by LC-MS/MS analysis; assay type: ADME, organism-based; settings: in vivo
Outline: (§3)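 Male and female Wistar rats received a single oral gavage of 30 mg/kg. Parameters are given as the mean of the two sexes.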

[14] = biological target: Mitogen-activated protein kinase 10 (Homo sapiens) (UniProt P53779); experiment: Inhibition of human recombinant full length N-terminal His6 tagged JNK3 expressed in Sf21 cells at 10 uM relative to control
[15] = test system: Rattus norvegicus; experiment: Toxicity in Wistar rat assessed as effect on microscopic appearance of liver at 100 to 2500 mg/kg, po administered for 48 hrs followed by administration of 300 mg/kg, bid for 7 days starting 8 hrs interval between first and second dose measured after 7 days; assay type: organism-based; settings: in vivo, 168 h
[16] = Tmax in Wistar rat at 30 mg/kg, po administered as single dose via gavage by LC-MS/MS analysis; assay type: ADME, organism-based; settings: in vivo
Outline: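 Male and female Wistar rats each received a single 30 mg/kg oral gavage dose. Tmax is the mean of males and females.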

[17] = biological target: CYP2C9 (Homo sapiens, UniProt P11712); experiment: Inhibition of CYP2C9 (unknown origin) at 10 uM by fluorimetric assay relative to control; assay type: ADME; outline: as §2
[18] = test system: Rattus norvegicus; experiment: Toxicity in Wistar rat assessed as effect on composition of blood cells at 100 to 2500 mg/kg, po administered for 48 hrs followed by administration of 300 mg/kg, bid for 7 days starting 8 hrs interval between first and second dose measured after 7 days; assay type: organism-based; settings: in vivo, 168 h; outline: as §1
[19] = biological target: Mitogen-activated protein kinase 11 (Homo sapiens) (UniProt Q15759); experiment: Inhibition of p38beta (unknown origin) at 10 uM relative to control
[20] = biological target: CYP1A2 (Homo sapiens, UniProt P05177); experiment: Inhibition of CYP1A2 (unknown origin) at 10 uM by fluorimetric assay relative to control; assay type: ADME; outline: as §2
[21] = test system: Rattus norvegicus; experiment: Protection against LPS-induced endotoxemia in Wistar rat assessed as inhibition of plasma TNFalpha level at 10 mg/kg, po pretreated for 1 hr followed by LPS addition measured after 90 mins relative to control; assay type: functional
[22] = biological target: CYP3A4 (Homo sapiens, UniProt P08684); experiment: Inhibition of CYP3A4 (unknown origin) at 10 uM by fluorimetric assay relative to control; assay type: ADME; outline: as §2
[23] = Fraction unbound in human plasma at 5 uM by equilibrium dialysis relative to control; assay type: ADME, cell-free
[24] = test system: Mus musculus; experiment: Antiarthritic activity in DBA/1 mouse assessed as decrease in collagen-induced arthritic score at 50 mg/kg, bid administered on day 22 post second injection of type 2 collagen; assay type: functional, organism-based
Outline: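 Collagen-induced arthritis in male DBA/1 mice. Dosing at 50 mg/kg b.i.d. began on day 22, one day after the second (boost) injection of type II collagen.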

[25] = Half life in Wistar rat at 30 mg/kg, po administered as single dose via gavage by LC-MS/MS analysis; assay type: ADME, organism-based; settings: in vivo
Outline: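 Single oral gavage dose of 30 mg/kg given to male and female Wistar rats. PK parameters are reported as the mean of males and females.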

[26] = test system: Mus musculus; experiment: Toxicity in DBA/1 mouse model of collagen-induced arthritis at 50 mg/kg, bid administered on day 22 post second injection of type 2 collagen; assay type: organism-based; settings: in vivo
Outline: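 Male DBA/1 mice with collagen-induced arthritis were dosed at 50 mg/kg b.i.d. starting on day 22, 1 day after the type II collagen boost. Animals were monitored for signs of toxicity, including body weight loss relative to controls.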

[27] = test system: Rattus norvegicus; experiment: Toxicity in Wistar rat assessed as change in body weight at 100 to 2500 mg/kg, po administered for 48 hrs followed by administration of 300 mg/kg, bid for 7 days starting 8 hrs interval between first and second dose measured after 7 days; assay type: organism-based; settings: in vivo, 168 h; outline: as §1
[28] = Ratio of Cmax in Wistar rat at 30 mg/kg, po administered as single dose via gavage to IC50 for P38 MAPKalpha in LPS-stimulated human whole blood assessed as decrease in TNFalpha level
[29] = biological target: CYP2C19 (Homo sapiens, UniProt P33261); experiment: Inhibition of CYP2C19 (unknown origin) at 10 uM by fluorimetric assay relative to control; assay type: ADME; outline: as §2
[30] = test system: Rattus norvegicus; experiment: Toxicity in Wistar rat assessed as effect on number of blood cells at 100 to 2500 mg/kg, po administered for 48 hrs followed by administration of 300 mg/kg, bid for 7 days starting 8 hrs interval between first and second dose measured after 7 days; assay type: organism-based; settings: in vivo, 168 h; outline: as §1
[31] = test system: Rattus norvegicus; experiment: Toxicity in Wistar rat assessed as effect on liver enzyme at 100 to 2500 mg/kg, po administered for 48 hrs followed by administration of 300 mg/kg, bid for 7 days starting 8 hrs interval between first and second dose measured after 7 days; assay type: organism-based; settings: in vivo, 168 h; outline: as §1
[32] = Cmax in Wistar rat at 30 mg/kg, po administered as single dose via gavage by LC-MS/MS analysis; assay type: ADME, organism-based; set-up: dose 30 mg/kg, route oral; settings: in vivo; outline: as §3
[33] = test system: Rattus norvegicus; experiment: Toxicity in Wistar rat assessed as effect on microscopic appearance of spleen at 100 to 2500 mg/kg, po administered for 48 hrs followed by administration of 300 mg/kg, bid for 7 days starting 8 hrs interval between first and second dose measured after 7 days; assay type: organism-based; settings: in vivo, 168 h
[34] = biological target: Mitogen-activated protein kinase 14 (Homo sapiens, UniProt Q16539); experiment: Inhibition of p38alpha MAPK (unknown origin) at 1 uM relative to control
[35] = test system: Liver; experiment: Drug level in human liver microsomes treated with CBS-3595 at 10 to 100 uM; assay type: ADME, microsome
Outline: (§4)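 Test compound incubated at 10, 30 and 100 μM with liver microsomes from rat, Cynomolgus monkey or human, and metabolites monitored.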

[36] = test system: Liver; experiment: Drug level in rat liver microsomes treated with CBS-3595 at 10 to 100 uM; assay type: ADME, microsome; outline: as §4
[37] = Drug level in cynomolgus monkey liver microsomes treated with CBS-3595 at 10 to 100 uM; assay type: ADME, Macaca fascicularis, microsome; outline: as §4
[38] = Apparent permeability in human Caco2 cells at 10 uM; assay type: ADME, cell-based; settings: Caco-2

Sequence of Voltage-gated inwardly rectifying potassium channel KCNH2 (Q12809 whole entry): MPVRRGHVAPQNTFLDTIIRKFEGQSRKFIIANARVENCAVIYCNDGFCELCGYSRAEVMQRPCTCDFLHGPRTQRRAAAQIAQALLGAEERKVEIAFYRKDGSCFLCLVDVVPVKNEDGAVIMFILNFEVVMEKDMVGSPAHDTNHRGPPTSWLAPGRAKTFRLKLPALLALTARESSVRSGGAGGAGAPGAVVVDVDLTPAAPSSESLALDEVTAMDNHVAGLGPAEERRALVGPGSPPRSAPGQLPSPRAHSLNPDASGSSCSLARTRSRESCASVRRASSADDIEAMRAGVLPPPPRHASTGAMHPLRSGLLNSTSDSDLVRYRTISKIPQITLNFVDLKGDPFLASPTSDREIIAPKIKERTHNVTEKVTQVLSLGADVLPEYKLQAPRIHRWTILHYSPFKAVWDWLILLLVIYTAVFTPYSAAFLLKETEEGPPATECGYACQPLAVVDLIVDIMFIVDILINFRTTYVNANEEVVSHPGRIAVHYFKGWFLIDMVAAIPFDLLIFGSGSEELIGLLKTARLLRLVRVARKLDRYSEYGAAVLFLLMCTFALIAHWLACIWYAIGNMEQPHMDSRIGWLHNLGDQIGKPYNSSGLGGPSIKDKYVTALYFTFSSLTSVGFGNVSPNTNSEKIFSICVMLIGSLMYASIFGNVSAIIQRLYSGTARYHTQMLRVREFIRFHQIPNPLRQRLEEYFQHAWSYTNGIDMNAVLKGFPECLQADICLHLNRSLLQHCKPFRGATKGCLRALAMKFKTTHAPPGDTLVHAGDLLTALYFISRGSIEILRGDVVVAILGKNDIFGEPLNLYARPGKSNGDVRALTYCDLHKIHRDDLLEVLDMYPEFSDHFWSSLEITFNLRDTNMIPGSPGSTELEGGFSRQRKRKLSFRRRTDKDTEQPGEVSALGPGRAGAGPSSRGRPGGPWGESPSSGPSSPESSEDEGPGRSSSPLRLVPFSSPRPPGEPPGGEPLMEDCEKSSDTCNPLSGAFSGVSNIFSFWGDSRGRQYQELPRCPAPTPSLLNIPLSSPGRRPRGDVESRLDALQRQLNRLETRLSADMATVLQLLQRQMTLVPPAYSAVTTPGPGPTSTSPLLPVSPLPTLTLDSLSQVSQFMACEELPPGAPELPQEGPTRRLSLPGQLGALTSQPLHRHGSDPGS
Sequence of CYP1A2 (P05177 whole entry): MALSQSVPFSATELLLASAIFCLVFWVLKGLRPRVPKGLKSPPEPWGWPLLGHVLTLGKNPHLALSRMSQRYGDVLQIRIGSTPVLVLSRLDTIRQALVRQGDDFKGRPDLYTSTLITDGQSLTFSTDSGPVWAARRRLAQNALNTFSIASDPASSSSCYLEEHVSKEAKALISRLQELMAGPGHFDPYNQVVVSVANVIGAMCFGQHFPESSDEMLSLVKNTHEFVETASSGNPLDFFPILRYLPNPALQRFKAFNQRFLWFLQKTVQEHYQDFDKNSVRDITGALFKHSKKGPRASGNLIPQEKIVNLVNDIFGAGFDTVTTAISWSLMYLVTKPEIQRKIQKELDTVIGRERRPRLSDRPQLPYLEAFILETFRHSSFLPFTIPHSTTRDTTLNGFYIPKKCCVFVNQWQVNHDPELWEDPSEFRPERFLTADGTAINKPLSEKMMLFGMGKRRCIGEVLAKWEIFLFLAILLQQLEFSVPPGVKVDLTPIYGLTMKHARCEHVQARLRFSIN
Sequence of CYP2C19 (P33261 whole entry): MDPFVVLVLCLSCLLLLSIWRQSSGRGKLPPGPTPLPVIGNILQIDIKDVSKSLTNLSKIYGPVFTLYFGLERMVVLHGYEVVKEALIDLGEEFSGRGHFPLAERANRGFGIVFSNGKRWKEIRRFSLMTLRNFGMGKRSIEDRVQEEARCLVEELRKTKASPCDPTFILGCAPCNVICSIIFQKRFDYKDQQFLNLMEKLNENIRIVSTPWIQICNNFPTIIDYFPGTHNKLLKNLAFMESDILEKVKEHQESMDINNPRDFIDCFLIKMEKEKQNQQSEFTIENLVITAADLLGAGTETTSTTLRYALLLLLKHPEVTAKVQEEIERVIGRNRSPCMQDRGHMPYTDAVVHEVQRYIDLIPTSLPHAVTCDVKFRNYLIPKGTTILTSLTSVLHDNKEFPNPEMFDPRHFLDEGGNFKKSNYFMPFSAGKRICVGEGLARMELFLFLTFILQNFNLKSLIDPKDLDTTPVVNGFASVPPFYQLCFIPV
Sequence of Mitogen-activated protein kinase 14 (Q16539 whole entry): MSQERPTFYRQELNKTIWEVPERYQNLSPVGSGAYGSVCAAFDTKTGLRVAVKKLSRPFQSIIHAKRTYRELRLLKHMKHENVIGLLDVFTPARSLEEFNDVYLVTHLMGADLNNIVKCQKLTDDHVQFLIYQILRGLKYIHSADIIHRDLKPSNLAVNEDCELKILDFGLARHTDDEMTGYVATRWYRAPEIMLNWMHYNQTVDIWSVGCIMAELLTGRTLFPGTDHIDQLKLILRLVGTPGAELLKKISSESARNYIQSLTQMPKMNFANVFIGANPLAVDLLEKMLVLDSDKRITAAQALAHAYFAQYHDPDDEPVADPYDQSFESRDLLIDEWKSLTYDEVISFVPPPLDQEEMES
Sequence of CYP2C9 (P11712 whole entry): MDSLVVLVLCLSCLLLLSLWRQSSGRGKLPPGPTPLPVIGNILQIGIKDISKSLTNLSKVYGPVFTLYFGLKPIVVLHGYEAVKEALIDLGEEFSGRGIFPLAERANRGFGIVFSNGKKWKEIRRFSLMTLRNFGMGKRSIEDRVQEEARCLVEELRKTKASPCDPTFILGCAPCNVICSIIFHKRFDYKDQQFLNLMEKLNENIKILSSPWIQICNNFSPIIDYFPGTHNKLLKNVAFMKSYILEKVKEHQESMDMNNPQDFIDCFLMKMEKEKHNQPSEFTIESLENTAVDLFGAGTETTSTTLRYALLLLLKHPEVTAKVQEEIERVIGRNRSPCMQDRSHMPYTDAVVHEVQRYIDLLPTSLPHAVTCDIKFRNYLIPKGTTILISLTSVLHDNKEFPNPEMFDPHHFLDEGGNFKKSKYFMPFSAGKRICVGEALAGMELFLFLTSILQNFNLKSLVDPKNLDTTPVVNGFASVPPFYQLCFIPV
Sequence of Mitogen-activated protein kinase 10 (Homo sapiens) (P53779 whole entry): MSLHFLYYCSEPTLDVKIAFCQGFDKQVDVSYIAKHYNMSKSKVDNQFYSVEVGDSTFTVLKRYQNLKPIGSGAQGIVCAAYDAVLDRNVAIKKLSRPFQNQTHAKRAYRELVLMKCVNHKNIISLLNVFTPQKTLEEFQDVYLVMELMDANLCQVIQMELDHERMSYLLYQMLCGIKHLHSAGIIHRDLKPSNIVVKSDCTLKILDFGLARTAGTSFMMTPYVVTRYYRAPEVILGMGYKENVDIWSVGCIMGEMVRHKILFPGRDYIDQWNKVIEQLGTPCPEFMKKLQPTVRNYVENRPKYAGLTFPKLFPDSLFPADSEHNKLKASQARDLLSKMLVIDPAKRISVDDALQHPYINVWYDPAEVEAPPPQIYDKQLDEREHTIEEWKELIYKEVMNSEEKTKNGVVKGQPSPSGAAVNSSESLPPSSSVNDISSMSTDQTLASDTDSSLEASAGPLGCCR
Sequence of CYP3A4 (P08684 whole entry): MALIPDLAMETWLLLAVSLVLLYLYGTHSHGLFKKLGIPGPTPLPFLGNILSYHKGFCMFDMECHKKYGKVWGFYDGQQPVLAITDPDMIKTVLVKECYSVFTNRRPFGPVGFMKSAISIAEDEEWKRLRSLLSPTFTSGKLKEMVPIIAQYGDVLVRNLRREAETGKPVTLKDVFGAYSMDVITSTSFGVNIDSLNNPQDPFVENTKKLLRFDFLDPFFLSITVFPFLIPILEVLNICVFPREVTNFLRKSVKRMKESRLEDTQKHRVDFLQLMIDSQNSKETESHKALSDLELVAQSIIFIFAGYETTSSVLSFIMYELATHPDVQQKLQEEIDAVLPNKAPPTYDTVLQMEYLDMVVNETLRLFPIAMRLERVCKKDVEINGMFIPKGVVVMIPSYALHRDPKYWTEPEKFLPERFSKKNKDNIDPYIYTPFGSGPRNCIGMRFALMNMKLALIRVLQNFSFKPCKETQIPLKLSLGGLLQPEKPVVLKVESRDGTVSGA
Sequence of CYP2D6 (P10635 whole entry): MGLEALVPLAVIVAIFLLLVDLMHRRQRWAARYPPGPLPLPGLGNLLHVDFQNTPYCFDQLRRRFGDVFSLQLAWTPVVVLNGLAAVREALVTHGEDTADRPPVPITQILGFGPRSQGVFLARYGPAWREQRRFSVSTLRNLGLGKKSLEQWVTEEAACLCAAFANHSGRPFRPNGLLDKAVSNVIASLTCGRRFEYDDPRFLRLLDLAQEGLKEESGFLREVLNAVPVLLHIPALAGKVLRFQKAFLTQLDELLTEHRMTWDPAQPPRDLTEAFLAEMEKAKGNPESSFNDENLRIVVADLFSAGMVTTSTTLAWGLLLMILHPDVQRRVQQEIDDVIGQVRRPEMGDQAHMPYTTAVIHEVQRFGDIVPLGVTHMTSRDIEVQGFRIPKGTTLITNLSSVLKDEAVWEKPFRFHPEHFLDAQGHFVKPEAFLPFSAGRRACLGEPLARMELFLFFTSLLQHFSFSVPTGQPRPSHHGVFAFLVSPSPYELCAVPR
Sequence of Mitogen-activated protein kinase 11 (Homo sapiens) (Q15759 whole entry): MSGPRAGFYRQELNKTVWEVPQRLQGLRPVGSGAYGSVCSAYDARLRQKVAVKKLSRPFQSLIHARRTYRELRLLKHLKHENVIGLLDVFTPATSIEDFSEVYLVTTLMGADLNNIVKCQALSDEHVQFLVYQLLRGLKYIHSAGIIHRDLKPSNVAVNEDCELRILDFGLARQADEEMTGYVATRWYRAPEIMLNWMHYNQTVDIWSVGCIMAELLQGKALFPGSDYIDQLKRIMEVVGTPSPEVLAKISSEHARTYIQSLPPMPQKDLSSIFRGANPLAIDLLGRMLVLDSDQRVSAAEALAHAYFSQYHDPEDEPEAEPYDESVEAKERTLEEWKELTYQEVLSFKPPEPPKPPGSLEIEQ

SMILES: O=C(Nc1c(Cl)cncc1Cl)c1ccc(OC(F)F)c(OCC2CC2)c1 [ROFLUMILAST]
- AUC(0-inf) [1]: 0.0868 µM·h
- fraction unbound [2]: 0.02
- inhibition [3]: 94%
- Cmax [4]: 22.4 nM
- inhibition [5]: Dose-dependent effect
- AUC [6]: 0.8379 µM·h
- Cmax [7]: 13.1 nM
- inhibition in vivo at 10 mg/kg [8]: 67%

SMILES: O=C(Nc1c(Cl)c[n+]([O-])cc1Cl)c1ccc(OC(F)F)c(OCC2CC2)c1
- fraction unbound [2]: 0.04

SMILES: C[C@@H]1C[C@H]2[C@@H]3CCC4=CC(=O)C=C[C@]4(C)[C@@]3(F)[C@@H](O)C[C@]2(C)[C@@]1(O)C(=O)CO [DEXAMETHASONE]
- Activity [9]: 0.03 U/L

SMILES: CSc1nc(-c2ccc(F)cc2)c(-c2ccnc(NC(C)=O)c2)n1C
- IC50 [10]: 28.6 µM
- inhibition (INH) ([10]; human, hek293): Dose-dependent effect
- Activity [11]: Non-Toxic
- inhibition at 10 µM [12]: 45%
- AUC(0-t) [13]: 4930 ng·h/mL and 13.8 µM·h
- inhibition [14]: > 70%
- Activity [15]: Non-Toxic
- Tmax [16]: 1 h
- inhibition at 10 µM [17]: 46%
- Activity [18]: Non-Toxic
- inhibition [19]: > 70%
- inhibition at 10 µM [20]: 18%
- inhibition in vivo at 10 mg/kg [21]: 97%
- inhibition at 10 µM [22]: -7%
- fraction unbound at 5 µM [23]: 0.037
- Activity [24]: Active
- half-life [25]: 3 h
- Activity [26]: Non-Toxic
- Activity [27]: Non-Toxic
- Ratio [28]: 12.5
- inhibition at 10 µM [29]: 4%
- Activity [30]: Non-Toxic
- Activity [31]: Non-Toxic
- Cmax [32]: 738 ng/mL and 2.07 µM
- Activity [33]: Non-Toxic

SMILES: CC(=O)Nc1cc(-c2c(-c3ccc(F)cc3)nc([S@+](C)[O-])n2C)ccn1
- inhibition [34]: 11%

SMILES: CC(=O)Nc1cc(-c2c(-c3ccc(F)cc3)nc(S(C)(=O)=O)n2C)ccn1
- Drug metabolism [35]: Metabolite_Detected
- Drug metabolism [36]: Metabolite_Detected
- Drug metabolism [37]: Metabolite_Detected

SMILES: CC(C)NCC(O)COc1cccc2ccccc12 (stereo not given) [PROPRANOLOL]
- Papp at 10 µM [38]: 71.1 ×10⁻⁶ cm/s
